# Test results taken from PubChem BioAssay.
# Active and inactive are the calls of the source.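 How the source made its calls, unless noted: active means viability at or below 30% in both replicate assays; inconclusive means viability at or below 30% in just one of the two assays; inactive means the rest.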
# Tests used:
# [1] = Her2 expression decrease, cell viability multiplex – SKBR3 breast tumor cells, AlphaScreen, ATP viability, primary screen (AID 461;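 active means Her2 level under about 52% in both replicate screens, with viability over 70% of control, limit read from the data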;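 on Her2 level: lower value means less Her2 protein in the cells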;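 on viability: percent of carrier control wells set as 100% viability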); details: SKBR3 Her2 protein level, 18-24 h, measured here: SKBR3 viability, ATP luminescence, at 10 µM
# [2] = biological target: Receptor tyrosine-protein kinase erbB-2 (Homo sapiens) (UniProt P04626); experiment: as above; details: 18-24 h, at 10 µM, stronger effect = lower value
# [3] = reduced viability of SK-BR-3 breast cancer cells – cell-based, 24 h, human, pilot screen (AID 572;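 active means viability at or below 10% of carrier control in both of two separate runs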;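 further: compound exposure lasted between 18 and 24 h rather than exactly 24 h; 100% = carrier-treated control wells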); details: SK-BR-3 viability, CellTiter-Glo luminescence, at 10 µM, stronger effect = lower value
# [4] = HUVEC growth inhibition – cell-based, human, primary screen (AID 575); details: HUVEC proliferation, CellTiter-Glo luminescence, 72 h; at 10 µM; stronger effect = lower value;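 further: 100% = median of untreated cell wells with 0.1% DMSO on each plate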
# How it was run: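 System – primary HUVEC, no more than 12 passages · Medium – Low-serum (2% FBS) EBM, supplemented · Times – 72 h exposure, 37 °C, 5% CO2, 30 min RT equilibration · Measured by – luminescent ATP assay · Read-out – % viability relative to median vehicle-well signal on each plate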
# [5] = H69AR cell proliferation blockers – human, duplicate replicates, primary screen (AID 580;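 active means viability at or under a set limit in both replicates, limit being median viability minus 3 SD, cut at about 48% in these data, passing the limit was not always enough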;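 further: 100% = mean luminescence of untreated wells and 0% = no signal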); details: H69AR lung tumor cells viability, ATP luminescence, 72 h; at 10 µM; stronger effect = lower value
# [6] = MRP1 drug-resistance reversers in H69AR cells – cell-based, doxorubicin co-treatment, pilot screen (AID 601;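 active means viability loss from added drug above about 55%, and viability with drug at most 40%, in both replicates, limit read from the data, passing the limit was not always enough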); details: CellTiter-Glo, 72 h, at 10 µM; for differential viability (reversal): stronger effect = higher value
# [7] = yeast transport mutant growth inhibition pilot in 384-well plates, post-Golgi transport modulator project (AID 636; in the data active means inhibition above about 31%); details: absorbance 615 nm, about 18 h, stronger effect = higher value
# [8] = growth suppression of yeast trafficking mutant, preliminary HTS, modulators of trafficking downstream of Golgi apparatus project, 1536-format plate, OD 615 nm (AID 637; in the data active means inhibition above about 30%); details: yeast transport mutant growth, absorbance 615 nm, 18 h; stronger effect = higher value
# [9] = H69AR cells + 2 uM doxorubicin, measured here: viability with 2 uM doxorubicin, stronger effect = lower value
# [10] = H69AR cells, compound alone cytotoxicity
# Chain of Receptor tyrosine-protein kinase erbB-2 (Homo sapiens) (P04626 whole entry, looked up): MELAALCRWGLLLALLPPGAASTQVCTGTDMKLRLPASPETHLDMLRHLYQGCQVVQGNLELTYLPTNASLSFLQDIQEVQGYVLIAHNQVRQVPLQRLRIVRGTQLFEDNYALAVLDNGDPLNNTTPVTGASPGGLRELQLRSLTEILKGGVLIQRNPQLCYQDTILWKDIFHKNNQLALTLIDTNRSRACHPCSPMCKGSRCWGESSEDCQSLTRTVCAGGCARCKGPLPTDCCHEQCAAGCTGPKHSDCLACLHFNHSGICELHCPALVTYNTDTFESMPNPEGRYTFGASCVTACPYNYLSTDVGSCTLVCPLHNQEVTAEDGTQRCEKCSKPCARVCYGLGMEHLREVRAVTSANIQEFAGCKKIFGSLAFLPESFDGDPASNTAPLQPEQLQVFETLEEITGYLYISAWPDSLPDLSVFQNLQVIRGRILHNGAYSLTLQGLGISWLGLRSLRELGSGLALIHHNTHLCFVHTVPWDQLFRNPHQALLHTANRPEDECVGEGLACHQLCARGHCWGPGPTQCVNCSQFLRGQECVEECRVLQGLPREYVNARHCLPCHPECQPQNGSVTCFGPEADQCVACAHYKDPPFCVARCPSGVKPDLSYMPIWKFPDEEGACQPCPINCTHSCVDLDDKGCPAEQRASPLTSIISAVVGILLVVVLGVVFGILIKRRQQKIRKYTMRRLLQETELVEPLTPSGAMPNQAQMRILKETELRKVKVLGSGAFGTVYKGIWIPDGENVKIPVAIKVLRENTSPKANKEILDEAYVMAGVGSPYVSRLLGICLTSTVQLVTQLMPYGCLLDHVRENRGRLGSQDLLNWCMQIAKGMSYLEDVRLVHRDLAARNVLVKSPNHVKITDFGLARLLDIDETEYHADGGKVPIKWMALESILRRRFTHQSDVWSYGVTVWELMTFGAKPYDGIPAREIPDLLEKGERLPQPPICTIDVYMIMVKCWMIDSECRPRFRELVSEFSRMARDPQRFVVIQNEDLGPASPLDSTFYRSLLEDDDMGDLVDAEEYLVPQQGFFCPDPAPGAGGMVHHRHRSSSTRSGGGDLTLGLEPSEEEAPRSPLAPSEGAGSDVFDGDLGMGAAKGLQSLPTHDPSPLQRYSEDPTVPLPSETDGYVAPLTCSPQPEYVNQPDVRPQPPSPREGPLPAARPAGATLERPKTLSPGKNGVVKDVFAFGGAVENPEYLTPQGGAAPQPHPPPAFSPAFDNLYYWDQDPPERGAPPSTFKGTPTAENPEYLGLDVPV
SMILES,viability [1],Her2 level [2],viability [3],viability [4],viability [5],differential viability (reversal) ([6]; H69AR cells + 2 uM doxorubicin),"viability [6, 9]","viability [6, 10]",inhibition [7],inhibition [8]
COc1ccc(CNC(=O)Cn2nc(C(F)(F)F)c3c2CCC3)cc1,89.5%,91.5% (inactive),89.5% (inactive),103% (inactive),99.5% (inactive),11.9% (inactive),87.6%,99.5%,-6.13% (inactive),5.74% (inactive)
CC(C)OC(=O)CSc1nnnn1-c1ccc2c(c1)OCCO2,99.5%,84.5% (inactive),99.5% (inactive),99% (inactive),88.6% (inactive),6.42% (inactive),82.2%,88.6%,-7.03% (inactive),-2.33% (inactive)
CS(=O)(=O)N1CCc2cc(C(=O)N3CCCCC3)ccc21,89.5%,89% (inactive),89.5% (inactive),99.8% (inactive),96.6% (inactive),8.06% (inactive),88.5%,96.6%,-3.42% (inactive),1.75% (inactive)
Cc1ccc(S(=O)(=O)Cn2nnnc2CN(Cc2ccco2)Cc2cccs2)cc1,91.5%,97.5% (inactive),91.5% (inactive),104% (inactive),80.6% (inactive),4.66% (inactive),75.9%,80.6%,-5.87% (inactive),-7.87% (inactive)
CC1CCC(NC(=O)C2CCN(c3cnccn3)CC2)CC1 (stereo not given),96%,95% (inactive),96% (inactive),88.6% (inactive),92.5% (inactive),11.3% (inactive),81.2%,92.5%,-1.76% (inactive),-2.7% (inactive)
CCOC(=O)N1CCN(CC(=O)Nc2c(C(=O)OC)[nH]c3cccc(Cl)c23)CC1,102%,97.5% (inactive),102% (inactive),91.9% (inactive),86.6% (inactive),-1.14% (inactive),87.8%,86.6%,-6.08% (inactive),8.5% (inactive)
O=C(c1cccc(C(=O)N2CCN(c3ccc(F)cc3)CC2)c1)N1CCN(c2ccc(F)cc2)CC1,110%,102% (inactive),110% (inactive),74% (inactive),73.4% (inactive),24% (inactive),49.4%,73.4%,3.51% (inactive),2.95% (inactive)
COc1ccc(-c2c3c(=O)n(C)c(=O)n(C)c3cn2-c2cccc(OC)c2)cc1,105%,97% (inactive),105% (inactive),95.9% (inactive),89.7% (inactive),-3.48% (inactive),93.2%,89.7%,0.39% (inactive),-6.03% (inactive)
Nc1c(C(=O)NCc2ccco2)nnn1Cc1ccccc1,85.5%,102% (inactive),85.5% (inactive),92.1% (inactive),96% (inactive),0.935% (inactive),95.1%,96%,-6.32% (inactive),3.33% (inactive)
O=C(NCc1ccco1)Nc1ccc2nsnc2c1,104%,114% (inactive),104% (inactive),51.5% (inactive),22% (active),-1.17% (inactive),23.2%,22%,-3.6% (inactive),-6.45% (inactive)
Cn1c(=O)[nH]c(=O)c2c1nc(NCCCn1ccnc1)n2Cc1ccccc1,89%,108% (inactive),89% (inactive),97.9% (inactive),95.8% (inactive),4.16% (inactive),91.7%,95.8%,-1.47% (inactive),-3.44% (inactive)
Cc1ccc(CNC(=O)CCCn2c(=O)c3ccccc3n(CC(=O)NCc3ccco3)c2=O)cc1,90.5%,144% (inactive),90.5% (inactive),104% (inactive),89.6% (inactive),-1.43% (inactive),91%,89.6%,2.76% (inactive),12.6% (inactive)
CN(CC(=O)N1CCN(C2CCCCC2)CC1)S(=O)(=O)c1cccc2nsnc12,88%,83% (inactive),88% (inactive),107% (inactive),97.2% (inactive),5.6% (inactive),91.5%,97.2%,-4.53% (inactive),6.23% (inactive)
Brc1ccc(C2=Nn3c(nnc3-c3ccncc3)SC2)cc1,94.5%,79.5% (inactive),94.5% (inactive),82.8% (inactive),77.1% (inactive),-14.3% (inactive),91.4%,77.1%,-2.89% (inactive),-0.36% (inactive)
CCOC(=O)N1CCC(Nc2c(-c3ccc(C)cc3)c(=O)c2=O)CC1,88.5%,100% (inactive),88.5% (inactive),100% (inactive),94.5% (inactive),11.5% (inactive),83%,94.5%,-8.42% (inactive),-8.73% (inactive)
CCCCc1nc2n[nH]c(N)c2c2c1CCCC2,138%,96% (inactive),138% (inactive),59.9% (inactive),92.3% (inactive),6.68% (inactive),85.6%,92.3%,-5.47% (inactive),-0.82% (inactive)

SMILES,viability [1],Her2 level [2],viability [3],viability [4],viability [5],differential viability (reversal) ([6]; H69AR cells + 2 uM doxorubicin),"viability [6, 9]","viability [6, 10]",inhibition [7],inhibition [8]
COc1ccc(N2CCN(C(=O)CSc3nnc(Cn4nnc5ccccc54)n3C)CC2)cc1,99.5%,111% (inactive),99.5% (inactive),108% (inactive),103% (inactive),11.4% (inactive),92.1%,103%,-1.97% (inactive),-6.61% (inactive)
CCOC(=O)N1CCC(NC(=O)c2ccc(OC)c(CN3CC(=O)N4CCCC4C3=O)c2)CC1 (stereo not given),93.5%,93% (inactive),93.5% (inactive),111% (inactive),96% (inactive),10% (inactive),85.9%,96%,-5.92% (inactive),-3.49% (inactive)
Cc1cc(=O)[nH]c(S/C=C/c2ccccc2)n1,91.5%,95% (inactive),91.5% (inactive),77% (inactive),79.9% (inactive),0.47% (inactive),79.4%,79.9%,-3.12% (inactive),-2.86% (inactive)
Cc1sc2nc(SCC(=O)N3CCN(CCO)CC3)n(-c3ccccc3)c(=O)c2c1C,118%,99% (inactive),118% (inactive),78.3% (inactive),88.1% (inactive),0.935% (inactive),87.2%,88.1%,0.65% (inactive),-0.16% (inactive)
COc1ccc(OC)c2[nH]c(=O)c(CCNC(=O)CC(C)C)cc12,111%,104% (inactive),111% (inactive),106% (inactive),100% (inactive),4.93% (inactive),95.2%,100%,-8.77% (inactive),-4.44% (inactive)
CC1(C)NC(=O)N(CC(O)COc2ccc(-c3ccccc3)cc2)C1=O (stereo not given),101%,102% (inactive),101% (inactive),74.3% (inactive),96.7% (inactive),3.21% (inactive),93.5%,96.7%,-2.24% (inactive),-4.83% (inactive)
COc1ccc(C(C(C(=O)c2cccs2)N2CCOCC2)N2CCOCC2)cc1OC (stereo not given),102%,112% (inactive),102% (inactive),84.3% (inactive),102% (inactive),4.94% (inactive),96.6%,102%,-1.97% (inactive),0% (inactive)
CCOc1ccc(/C=N/n2cnnc2)cc1,101%,94.5% (inactive),101% (inactive),78.8% (inactive),96.7% (inactive),7.86% (inactive),88.9%,96.7%,-0.52% (inactive),-3.93% (inactive)
Cc1nc2oc3c(NCc4ccccn4)ncnc3c2c2c1COC(C)(C)C2,90%,89% (inactive),90% (inactive),85.9% (inactive),99.2% (inactive),7.06% (inactive),92.2%,99.2%,-4.4% (inactive),-1.59% (inactive)
COc1ccc(C2(C(=O)Nc3c(C)n(C)n(-c4ccccc4)c3=O)CCCC2)cc1OC,94%,91.5% (inactive),94% (inactive),98.5% (inactive),106% (inactive),21.9% (inactive),84.1%,106%,-2.4% (inactive),1.43% (inactive)
COc1cc2c(cc1OC)C(c1ccccc1O)N(C1CC(=O)N(c3ccccc3)C1=O)CC2 (stereo not given),113%,96.5% (inactive),113% (inactive),97.7% (inactive),99.8% (inactive),18.3% (inactive),81.5%,99.8%,-4.42% (inactive),-5.08% (inactive)
CC(=O)Nc1sc2c(c1C#N)CCCCC2,132%,113% (inactive),132% (inactive),82.2% (inactive),95.6% (inactive),5.43% (inactive),90.2%,95.6%,-4.93% (inactive),-2.54% (inactive)
O=C(COc1ccccc1)Nc1ccccc1N1CCN(c2ccccc2)CC1,80%,86% (inactive),80% (inactive),96% (inactive),84.2% (inactive),1.58% (inactive),82.6%,84.2%,-4.27% (inactive),2.62% (inactive)
CC12CCC(C(=O)O)(c3nc(C#N)c(C#N)nc31)C2(C)C (stereo not given),106%,96.5% (inactive),106% (inactive),115% (inactive),91.6% (inactive),6.8% (inactive),84.8%,91.6%,-6.27% (inactive),6.07% (inactive)
COCCCn1c(SCC(=O)N2CCc3ccccc32)nnc1-c1ccoc1C,108%,80% (inactive),108% (inactive),93.8% (inactive),98.4% (inactive),2.4% (inactive),96%,98.4%,-4.67% (inactive),0.65% (inactive)
